What was measured:
Assay type in all cases: functional
Mus musculus [1] = experiment: Effect on compound induced hypothermia in Swiss Albino mouse at 5 mg/kg in presence of 0.1 mg/kg WAY 100635 after 60 mins relative to control
How it was run: (§1)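 Male Albino Swiss mice. WAY 100635 (0.1 mg/kg sc, in distilled water) given 15 min before the agonist (5 mg/kg sc, in saline). Rectal temperature recorded 30 and 60 min after agonist and expressed as Δt from basal; n = 8 per group; compared with vehicle + agonist group.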

Mus musculus [2] = experiment: Effect on compound induced hypothermia in Swiss Albino mouse at 5 mg/kg, sc in presence of 0.1 mg/kg WAY 100635 after 30 mins relative to control; how it was run: as §1
Mus musculus [3] = experiment: Decrease in body temperature in Swiss Albino mouse at 5 mg/kg, sc after 60 mins relative control; conditions: route subcutaneous
How it was run: (§2)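 Male Albino Swiss mice (24-28 g); drug dissolved in saline, injected sc at 10 mL/kg. Rectal temperature recorded with a thermometer at 30 and 60 min after injection. Result expressed as change (Δt) from basal temperature taken at the start of the experiment; n = 8 per group; mean ± SEM versus vehicle.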

Mus musculus [4] = experiment: Decrease in body temperature in Swiss Albino mouse at 5 mg/kg, sc after 30 mins relative control; conditions: route subcutaneous; how it was run: as §2

`CCCN(CCC)C1CCc2cccc(O)c2C1` (centres undefined) [8-OH-DPAT] was tested. Which Activity (Mus musculus [1]) did it give?
The Activity was 0.1 °C.

And the Activity (Mus musculus [2])?
Its Activity is -0.1 °C.

And the Activity (Mus musculus [3])?
The Activity was -0.7 °C.

And the Activity (Mus musculus [4])?
The Activity was -1 °C.

Reference: ChEMBL document CHEMBL1143707, “7-Arylpiperazinylalkyl and 7-tetrahydroisoquinolinylalkyl derivatives of 8-alkoxy-purine-2,6-dione and some of their purine-2,6,8-trione analogs as 5-HT(1A), 5-HT(2A), and 5-HT(7) serotonin receptor ligands” (Bioorg Med Chem, 2007)
